Laboratory results published in ChEMBL document CHEMBL1132924, “Molecular determinants of MAO selectivity in a series of indolylmethylamine derivatives: biological activities, 3D-QSAR/CoMFA analysis, and computational simulation of ligand recognition” (J Med Chem, 2000).

What was measured:
[1] = biological target: T1, Amine oxidase [flavin-containing] A (Rattus norvegicus, UniProt P21396); experiment: (§1) Inhibitory activity against Monoamine oxidase A
T1 sequence (P21396 whole entry): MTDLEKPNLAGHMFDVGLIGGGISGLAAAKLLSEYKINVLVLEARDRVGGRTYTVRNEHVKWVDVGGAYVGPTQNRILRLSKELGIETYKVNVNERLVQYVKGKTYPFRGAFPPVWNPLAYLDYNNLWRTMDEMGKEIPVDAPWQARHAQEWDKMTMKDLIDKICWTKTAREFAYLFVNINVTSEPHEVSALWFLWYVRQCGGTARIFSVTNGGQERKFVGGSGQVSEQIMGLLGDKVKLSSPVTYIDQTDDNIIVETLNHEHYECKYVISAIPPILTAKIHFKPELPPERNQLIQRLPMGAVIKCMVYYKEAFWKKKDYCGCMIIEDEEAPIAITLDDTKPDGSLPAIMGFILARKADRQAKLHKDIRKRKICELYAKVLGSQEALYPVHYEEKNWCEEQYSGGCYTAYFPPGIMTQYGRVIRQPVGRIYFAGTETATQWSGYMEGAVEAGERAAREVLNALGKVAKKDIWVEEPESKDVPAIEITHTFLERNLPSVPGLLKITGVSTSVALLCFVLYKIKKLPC
In short: (§2)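 Rat liver mitochondrial fraction (male Sprague-Dawley, 200-250 g), homogenised in 50 mM potassium phosphate pH 7.2. Kynuramine 40 µM as substrate with MAO-B activity blocked beforehand by L-deprenyl, product read at 324 nm. Ki for reversible complex formation obtained by direct analysis of spectrophotometric reaction progress curves over varying inhibitor concentrations.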

[2] = biological target: T2, Amine oxidase [flavin-containing] B (Rattus norvegicus, UniProt P19643); experiment: (§3) Inhibitory activity against Monoamine oxidase B
T2 sequence (P19643 whole entry): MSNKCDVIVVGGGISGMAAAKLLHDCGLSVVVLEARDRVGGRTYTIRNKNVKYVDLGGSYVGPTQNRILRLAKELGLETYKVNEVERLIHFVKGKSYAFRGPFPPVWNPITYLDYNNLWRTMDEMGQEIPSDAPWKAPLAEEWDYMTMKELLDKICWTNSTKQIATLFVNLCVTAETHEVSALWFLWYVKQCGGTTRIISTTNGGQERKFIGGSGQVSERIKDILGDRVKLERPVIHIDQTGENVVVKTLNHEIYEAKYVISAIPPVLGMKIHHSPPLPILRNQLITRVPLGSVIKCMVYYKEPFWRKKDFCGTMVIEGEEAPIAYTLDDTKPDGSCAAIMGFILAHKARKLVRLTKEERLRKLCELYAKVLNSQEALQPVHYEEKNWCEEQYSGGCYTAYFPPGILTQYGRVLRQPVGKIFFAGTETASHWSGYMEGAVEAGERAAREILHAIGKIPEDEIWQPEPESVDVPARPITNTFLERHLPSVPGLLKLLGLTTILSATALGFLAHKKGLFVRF
In short: (§4)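 Enzyme is a mitochondrial fraction from livers of male Sprague-Dawley rats (200-250 g), homogenised in 50 mM potassium phosphate pH 7.2. Activity followed at 37 °C with 333 µM benzylamine, product appearance read at 250 nm. Ki for reversible complex formation came from direct fitting of progress curves recorded at varying inhibitor concentrations.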

[3] = biological target: T1, Amine oxidase [flavin-containing] A; experiment: as §1; in short: as §2; remark: listed apart in the source
[4] = biological target: T2, Amine oxidase [flavin-containing] B; experiment: as §3; in short: as §4; remark: listed apart in the source

Row | Compound | Ki [1] | Ki [2] | Ki [3] | Ki [4]
1 | C#CCN(C)Cc1cc2ccccc2n1C | 0.0003 µM | 0.003 µM | 0.000302 µM | –
2 | CC#CCN(C)Cc1cc2cc(O)ccc2n1C | 0.0057 µM | 8.8 µM | 0.00575 µM | –
3 | CC#CCN(C)Cc1cc2ccccc2n1C | 0.0043 µM | 0.03 µM | 0.00427 µM | –
4 | C#CCN(C)Cc1cn(Cc2ccccc2)c2ccccc12 | 160 µM | 476 µM | 158 µM | –
5 | CNCc1cn(Cc2ccccc2)c2ccccc12 | 167 µM | 338 µM | 166 µM | –
6 | C#CCNCc1cc2cc(O)ccc2n1C | 4 µM | 8.9 µM | 3.98 µM | –
7 | CC#CCNCc1cc2cc(OCc3ccccc3)ccc2[nH]1 | – | 0.015 µM | 15.1 µM | –
8 | CC#CCN(C)Cc1cc2cc(OC)ccc2n1C | 0.0014 µM | 0.37 µM | 0.00141 µM | –
9 | CCNCc1cn(Cc2ccccc2)c2ccccc12 | 262 µM | 429 µM | 263 µM | –
10 | C#CCNCc1cc2cc(OCc3ccccc3)ccc2[nH]1 | 0.79 µM | 0.00075 µM | – | –
11 | c1ccc(CNCc2cc3ccccc3[nH]2)cc1 | 87 µM | 159 µM | 87.1 µM | –
12 | C#CCN(C)Cc1cc2cc(O)ccc2n1C | 0.004 µM | 0.82 µM | 0.00398 µM | –
13 | C#CCN(Cc1ccccc1)Cc1cn(Cc2ccccc2)c2ccccc12 | > 1000 µM | 260 µM | – | –
14 | C#CCNCc1cc2ccccc2n1C | 0.24 µM | 3.83 µM | 0.24 µM | –
15 | CC(C)NCc1cn(Cc2ccccc2)c2ccccc12 | 133 µM | 438 µM | 132 µM | –
16 | C#CCN(Cc1ccccc1)Cc1cc2ccccc2n1C | 10 µM | 60 µM | 10 µM | –
17 | Cn1c(CNCc2ccccc2)cc2ccccc21 | 34 µM | 48 µM | 33.9 µM | –
18 | C#CCN(C)Cc1cc2cc(OC)ccc2n1C | 0.0015 µM | 0.03 µM | 0.00151 µM | 0.0575 µM
19 | C#CCNCc1cc2cc(OC)ccc2n1C | 0.0008 µM | 0.004 µM | 0.000813 µM | –
20 | c1ccc(CNCc2cn(Cc3ccccc3)c3ccccc23)cc1 | 244 µM | 362 µM | 245 µM | –
21 | CC#CCN(Cc1ccccc1)Cc1cc2ccccc2n1C | > 1000 µM | 50 µM | – | –
